≈ marks a conversion by molar mass, not a printed value.
test system: Brain; assay: Antioxidant activity in Wistar rat brain assessed as reduction in glutathione content; assay type: functional, tissue-based; conditions: not given
In short: (§1)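 Wistar rat brain was homogenised 1:40 (w/v) in 0.1 M phosphate buffer, pH 7.4, with 1 mM EDTA. Total glutathione (GSH + GSSG) and reduced GSH were assayed spectrophotometrically from optical density, using net rate against a standard-curve slope and intercept, times a dilution factor. Homogenate protein was measured by the Lowry method.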

SMILES | EC50 [µg/mL]
COc1ccc2c3c1O[C@H]1C[C@@H](O)C=C[C@@]31CCN(C)C2 [GALANTAMINE] | 4.21 (≈ 14.7 µM)
O=C1O[C@H]([C@@H](O)CO)C(O)=C1O [ASCORBIC ACID] | 0.98 (≈ 5.56 µM)
COc1ccc2c3c1O[C@H]1C[C@@H](OP(=O)(NCCN)Oc4ccc([N+](=O)[O-])cc4)C=C[C@@]31CCN(C)C2 (stereo partly specified) | 1.89 (≈ 3.56 µM)

test system: Brain; assay: Antioxidant activity in Wistar rat brain assessed as glutathione content; assay type: functional; conditions: not given; in short: as §1

SMILES | Activity [µg/mL]
COc1ccc2c3c1O[C@H]1C[C@@H](O)C=C[C@@]31CCN(C)C2 [GALANTAMINE] | 4.69
O=C1O[C@H]([C@@H](O)CO)C(O)=C1O [ASCORBIC ACID] | 31.34
COc1ccc2c3c1O[C@H]1C[C@@H](OP(=O)(NCCN)Oc4ccc([N+](=O)[O-])cc4)C=C[C@@]31CCN(C)C2 (stereo partly specified) | 5.06

target: not listed separately; assay: Inhibition of superoxide dismutase in Wistar rat brain; assay type: tissue-based; conditions: not given

SMILES | EC50 [µg/mL]
COc1ccc2c3c1O[C@H]1C[C@@H](O)C=C[C@@]31CCN(C)C2 [GALANTAMINE] | 3.84 (≈ 13.4 µM)
O=C1O[C@H]([C@@H](O)CO)C(O)=C1O [ASCORBIC ACID] | 0.99 (≈ 5.62 µM)
COc1ccc2c3c1O[C@H]1C[C@@H](OP(=O)(NCCN)Oc4ccc([N+](=O)[O-])cc4)C=C[C@@]31CCN(C)C2 (stereo partly specified) | 1.91 (≈ 3.6 µM)

test system: Staphylococcus aureus; assay: Antibacterial activity against Staphylococcus aureus at 2 mg/mL after 18 hrs by disc diffusion assay; assay type: functional; conditions: read-out: IZ
In short: (§2)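 Bacteria were grown in nutrient broth at 37 °C for 18 h on a rotary shaker at 150 rpm. Compounds were dissolved in DMF. Nutrient agar plates were dried at 35–36 °C for about 30 min, and test strains were spread on the surface. Discs were applied, and plates were inverted and incubated at 37 °C. A DMF blank was run.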

SMILES | zone of inhibition at 2000 µg/mL [mm]
COc1ccc2c3c1O[C@H]1C[C@@H](O)C=C[C@@]31CCN(C)C2 [GALANTAMINE] | 2.66
COc1ccc2c3c1O[C@H]1C[C@@H](OP(=O)(NCCN)Oc4ccc([N+](=O)[O-])cc4)C=C[C@@]31CCN(C)C2 (stereo partly specified) | 5.09

test system: Bacillus subtilis; assay: Antibacterial activity against Bacillus subtilis at 2 mg/mL after 18 hrs by disc diffusion assay; assay type: functional; conditions: read-out: IZ; in short: as §2

SMILES | zone of inhibition at 2000 µg/mL [mm]
COc1ccc2c3c1O[C@H]1C[C@@H](O)C=C[C@@]31CCN(C)C2 [GALANTAMINE] | 2.25
COc1ccc2c3c1O[C@H]1C[C@@H](OP(=O)(NCCN)Oc4ccc([N+](=O)[O-])cc4)C=C[C@@]31CCN(C)C2 (stereo partly specified) | 4.91

test system: Escherichia coli; assay: Antibacterial activity against Escherichia coli at 2 mg/mL after 18 hrs by disc diffusion assay; assay type: functional; conditions: read-out: IZ; in short: as §2

SMILES | zone of inhibition at 2000 µg/mL [mm]
COc1ccc2c3c1O[C@H]1C[C@@H](O)C=C[C@@]31CCN(C)C2 [GALANTAMINE] | 2.02
COc1ccc2c3c1O[C@H]1C[C@@H](OP(=O)(NCCN)Oc4ccc([N+](=O)[O-])cc4)C=C[C@@]31CCN(C)C2 (stereo partly specified) | 3.73

test system: Brain; assay: Antioxidant activity in Wistar rat brain assessed as superoxide dismutase content; assay type: functional; conditions: not given

SMILES | Activity [µg/mL]
COc1ccc2c3c1O[C@H]1C[C@@H](O)C=C[C@@]31CCN(C)C2 [GALANTAMINE] | 29.37
COc1ccc2c3c1O[C@H]1C[C@@H](OP(=O)(NCCN)Oc4ccc([N+](=O)[O-])cc4)C=C[C@@]31CCN(C)C2 (stereo partly specified) | 29.73

target: T1, Catalase (Rattus norvegicus, UniProt P04762); assay: Inhibition of catalase in Wistar rat brain; conditions: not given
T1 sequence (P04762 whole entry): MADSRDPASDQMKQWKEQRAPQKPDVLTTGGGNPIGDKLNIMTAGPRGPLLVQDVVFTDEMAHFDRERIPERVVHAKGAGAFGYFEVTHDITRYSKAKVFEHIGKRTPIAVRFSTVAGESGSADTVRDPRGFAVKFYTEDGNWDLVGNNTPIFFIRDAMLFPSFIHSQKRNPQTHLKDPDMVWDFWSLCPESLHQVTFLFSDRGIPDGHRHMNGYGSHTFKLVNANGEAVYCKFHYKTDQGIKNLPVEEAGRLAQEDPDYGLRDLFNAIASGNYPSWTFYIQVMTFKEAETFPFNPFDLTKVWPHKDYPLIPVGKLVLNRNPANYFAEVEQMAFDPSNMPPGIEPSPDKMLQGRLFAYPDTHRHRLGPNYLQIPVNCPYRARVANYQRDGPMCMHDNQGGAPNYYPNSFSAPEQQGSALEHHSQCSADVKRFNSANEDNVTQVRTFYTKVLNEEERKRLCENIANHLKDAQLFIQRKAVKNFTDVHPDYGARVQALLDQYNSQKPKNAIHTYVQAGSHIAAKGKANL

SMILES | EC50 [µg/mL]
COc1ccc2c3c1O[C@H]1C[C@@H](O)C=C[C@@]31CCN(C)C2 [GALANTAMINE] | 5.06 (≈ 17.6 µM)
COc1ccc2c3c1O[C@H]1C[C@@H](OP(=O)(NCCN)Oc4ccc([N+](=O)[O-])cc4)C=C[C@@]31CCN(C)C2 (stereo partly specified) | 1.81 (≈ 3.41 µM)

test system: Brain; assay: Antioxidant activity in Wistar rat brain assessed as lipid peroxidation; assay type: functional, tissue-based; conditions: not given

SMILES | Activity [µg/mL]
COc1ccc2c3c1O[C@H]1C[C@@H](O)C=C[C@@]31CCN(C)C2 [GALANTAMINE] | 70.7
O=C1O[C@H]([C@@H](O)CO)C(O)=C1O [ASCORBIC ACID] | 88.1
COc1ccc2c3c1O[C@H]1C[C@@H](OP(=O)(NCCN)Oc4ccc([N+](=O)[O-])cc4)C=C[C@@]31CCN(C)C2 (stereo partly specified) | 75.9

test system: Klebsiella pneumoniae; assay: Antibacterial activity against Klebsiella pneumoniae after 18 hrs; assay type: functional; conditions: not given

SMILES | MIC [µg/mL]
COc1ccc2c3c1O[C@H]1C[C@@H](O)C=C[C@@]31CCN(C)C2 [GALANTAMINE] | 0.62 (≈ 2.16 µM)
COc1ccc2c3c1O[C@H]1C[C@@H](OP(=O)(NCCN)Oc4ccc([N+](=O)[O-])cc4)C=C[C@@]31CCN(C)C2 (stereo partly specified) | 0.38 (≈ 0.716 µM)

test system: Klebsiella pneumoniae; assay: Antibacterial activity against Klebsiella pneumoniae at 2 mg/mL after 18 hrs by disc diffusion assay; assay type: functional; conditions: read-out: IZ; in short: as §2

SMILES | zone of inhibition at 2000 µg/mL [mm]
COc1ccc2c3c1O[C@H]1C[C@@H](O)C=C[C@@]31CCN(C)C2 [GALANTAMINE] | 2.21
COc1ccc2c3c1O[C@H]1C[C@@H](OP(=O)(NCCN)Oc4ccc([N+](=O)[O-])cc4)C=C[C@@]31CCN(C)C2 (stereo partly specified) | 6.11

test system: Escherichia coli; assay: Antibacterial activity against Escherichia coli after 18 hrs; assay type: functional; conditions: not given

SMILES | MIC [µg/mL]
COc1ccc2c3c1O[C@H]1C[C@@H](O)C=C[C@@]31CCN(C)C2 [GALANTAMINE] | 0.7 (≈ 2.44 µM)
COc1ccc2c3c1O[C@H]1C[C@@H](OP(=O)(NCCN)Oc4ccc([N+](=O)[O-])cc4)C=C[C@@]31CCN(C)C2 (stereo partly specified) | 0.62 (≈ 1.17 µM)

test system: Klebsiella pneumoniae; assay: Antibacterial activity against Klebsiella pneumoniae at 1 mg/mL after 18 hrs by disc diffusion assay; assay type: functional; conditions: read-out: IZ; in short: as §2

SMILES | zone of inhibition at 1000 µg/mL [mm]
COc1ccc2c3c1O[C@H]1C[C@@H](O)C=C[C@@]31CCN(C)C2 [GALANTAMINE] | 1.83
COc1ccc2c3c1O[C@H]1C[C@@H](OP(=O)(NCCN)Oc4ccc([N+](=O)[O-])cc4)C=C[C@@]31CCN(C)C2 (stereo partly specified) | 2.78

test system: Staphylococcus aureus; assay: Antibacterial activity against Staphylococcus aureus after 18 hrs; assay type: functional; conditions: not given

SMILES | MIC [µg/mL]
COc1ccc2c3c1O[C@H]1C[C@@H](O)C=C[C@@]31CCN(C)C2 [GALANTAMINE] | 1 (≈ 3.48 µM)
COc1ccc2c3c1O[C@H]1C[C@@H](OP(=O)(NCCN)Oc4ccc([N+](=O)[O-])cc4)C=C[C@@]31CCN(C)C2 (stereo partly specified) | 0.75 (≈ 1.41 µM)

test system: Brain; assay: Antioxidant activity in Wistar rat brain assessed as inhibition of lipid peroxidation; assay type: functional, tissue-based; conditions: not given

SMILES | EC50 [µg/mL]
COc1ccc2c3c1O[C@H]1C[C@@H](O)C=C[C@@]31CCN(C)C2 [GALANTAMINE] | 4.93 (≈ 17.2 µM)
O=C1O[C@H]([C@@H](O)CO)C(O)=C1O [ASCORBIC ACID] | 1.02 (≈ 5.79 µM)
COc1ccc2c3c1O[C@H]1C[C@@H](OP(=O)(NCCN)Oc4ccc([N+](=O)[O-])cc4)C=C[C@@]31CCN(C)C2 (stereo partly specified) | 1.99 (≈ 3.75 µM)

test system: Brain; assay: Antioxidant activity in Wistar rat brain assessed as catalase content; assay type: functional; conditions: not given

SMILES | Activity [µg/mL]
COc1ccc2c3c1O[C@H]1C[C@@H](O)C=C[C@@]31CCN(C)C2 [GALANTAMINE] | 283.44
O=C1O[C@H]([C@@H](O)CO)C(O)=C1O [ASCORBIC ACID] | 385.46
COc1ccc2c3c1O[C@H]1C[C@@H](OP(=O)(NCCN)Oc4ccc([N+](=O)[O-])cc4)C=C[C@@]31CCN(C)C2 (stereo partly specified) | 295.92

test system: Escherichia coli; assay: Antibacterial activity against Escherichia coli at 1 mg/mL after 18 hrs by disc diffusion assay; assay type: functional; conditions: read-out: IZ; in short: as §2

SMILES | zone of inhibition at 1000 µg/mL [mm]
COc1ccc2c3c1O[C@H]1C[C@@H](O)C=C[C@@]31CCN(C)C2 [GALANTAMINE] | 1.47
COc1ccc2c3c1O[C@H]1C[C@@H](OP(=O)(NCCN)Oc4ccc([N+](=O)[O-])cc4)C=C[C@@]31CCN(C)C2 (stereo partly specified) | 1.02

test system: Bacillus subtilis; assay: Antibacterial activity against Bacillus subtilis at 1 mg/mL after 18 hrs by disc diffusion assay; assay type: functional; conditions: read-out: IZ; in short: as §2

SMILES | zone of inhibition at 1000 µg/mL [mm]
COc1ccc2c3c1O[C@H]1C[C@@H](O)C=C[C@@]31CCN(C)C2 [GALANTAMINE] | 1.65
COc1ccc2c3c1O[C@H]1C[C@@H](OP(=O)(NCCN)Oc4ccc([N+](=O)[O-])cc4)C=C[C@@]31CCN(C)C2 (stereo partly specified) | 1.93

test system: Bacillus subtilis; assay: Antibacterial activity against Bacillus subtilis after 18 hrs; assay type: functional; conditions: not given

SMILES | MIC [µg/mL]
COc1ccc2c3c1O[C@H]1C[C@@H](O)C=C[C@@]31CCN(C)C2 [GALANTAMINE] | 0.18 (≈ 0.626 µM)
COc1ccc2c3c1O[C@H]1C[C@@H](OP(=O)(NCCN)Oc4ccc([N+](=O)[O-])cc4)C=C[C@@]31CCN(C)C2 (stereo partly specified) | 0.15 (≈ 0.283 µM)

test system: Staphylococcus aureus; assay: Antibacterial activity against Staphylococcus aureus at 1 mg/mL after 18 hrs by disc diffusion assay; assay type: functional; conditions: read-out: IZ; in short: as §2

SMILES | zone of inhibition at 1000 µg/mL [mm]
COc1ccc2c3c1O[C@H]1C[C@@H](O)C=C[C@@]31CCN(C)C2 [GALANTAMINE] | 1.39
COc1ccc2c3c1O[C@H]1C[C@@H](OP(=O)(NCCN)Oc4ccc([N+](=O)[O-])cc4)C=C[C@@]31CCN(C)C2 (stereo partly specified) | 1.84

— ChEMBL document CHEMBL1154647, “Synthesis, spectral characterization and biological evaluation of phosphorylated derivatives of galanthamine” (Eur J Med Chem, 2010)
